Screening data: PubChem, several laboratories
Most compounds without a hit are left out; they make up all but 2.6% or so of the library.
Exocytosis inh: blocks lytic granule exocytosis. TALL-104 LAMP-1 surface exposure, flow cytometry; cells stimulated with thapsigargin and PMA. inhibition, % at 10 µM. 0.66% of 360,000 active;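 active = inhibition above about 55%, limit read from the data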
MC4R barr agon: activates human MC4R beta-arrestin recruitment. P32245. U2OS MC4R beta-arrestin complementation, luminescence; percent of melanotan II response, DMSO zero. activation, % at 8.9 µM. 0.98% of 360,000 active. AID 540308;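 active = activation above a per-plate cutoff, the mean activation of sample wells on that plate plus 3 SD, cut at about 8% in these data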
MC4R antagonist: antagonists of human melanocortin 4 receptor (MC4R); P32245; MC4R-expressing cells, MTII-stimulated cAMP, LANCE TR-FRET; inhibition, % at 6.5 µM; 0.48% of 360,000 active;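 active = inhibition above its plate's cutoff, the mean of tested wells on that plate plus 3 SD, cut at about 29% in these data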;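 also: 0% = Melanotan II alone and 100% = Melanotan II plus saturating MCL0020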
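System: U2OS cells stably expressing human melanocortin 4 receptor (MC4R). Reagent: Melanotan II challenge after compound preincubation. Doses: 6.5 µM. Times: 30-min compound, 1-h challenge, 1-h detection, room temperature. Measured by: TR-FRET with Eu-cAMP and labeled anti-cAMP, 671 nm. Replicates: singlicate.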
ABCB6 inh 2: human ABCB6 transporter inhibition. 0.19% of 360,000 active. fluorescence ratio to DMSO, % at 10 µM. K562-ABCB6 porphyrin accumulation, flow cytometry, 1 h; hits give low values. Q9NP58;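 active = fluorescence ratio to DMSO below 75%, the collection mean minus 3 SD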;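 also: signal is porphyrin accumulated inside mitochondria; 100% equals median channel fluorescence of DMSO control wells; lower ratio means ABCB6 inhibition with less porphyrin fluorescence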
Target sequence (Q9NP58 whole entry, looked up): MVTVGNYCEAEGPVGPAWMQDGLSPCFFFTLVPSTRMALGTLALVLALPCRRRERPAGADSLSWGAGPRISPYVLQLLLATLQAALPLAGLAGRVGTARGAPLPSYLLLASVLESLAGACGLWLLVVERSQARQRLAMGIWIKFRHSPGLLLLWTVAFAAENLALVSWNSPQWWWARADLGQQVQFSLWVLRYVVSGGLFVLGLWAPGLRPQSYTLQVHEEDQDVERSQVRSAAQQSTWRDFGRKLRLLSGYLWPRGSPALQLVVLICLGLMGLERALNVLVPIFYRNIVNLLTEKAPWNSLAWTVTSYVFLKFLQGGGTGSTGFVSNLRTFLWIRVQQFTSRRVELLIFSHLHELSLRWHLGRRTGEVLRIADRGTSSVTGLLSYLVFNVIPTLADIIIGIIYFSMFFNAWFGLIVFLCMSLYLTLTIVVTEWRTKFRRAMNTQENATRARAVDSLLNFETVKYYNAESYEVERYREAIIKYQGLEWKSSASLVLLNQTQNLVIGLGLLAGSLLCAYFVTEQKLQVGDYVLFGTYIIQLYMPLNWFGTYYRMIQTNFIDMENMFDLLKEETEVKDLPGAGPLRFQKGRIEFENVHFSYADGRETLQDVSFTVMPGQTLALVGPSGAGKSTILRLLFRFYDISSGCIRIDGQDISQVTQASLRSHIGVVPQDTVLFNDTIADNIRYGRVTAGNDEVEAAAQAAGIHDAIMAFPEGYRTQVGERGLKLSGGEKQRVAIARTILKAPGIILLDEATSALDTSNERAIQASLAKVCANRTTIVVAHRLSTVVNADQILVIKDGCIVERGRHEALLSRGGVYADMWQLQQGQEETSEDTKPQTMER
TbMetRS inhib: blocks T. brucei methionyl-tRNA synthetase activity; purified T. brucei MetRS, ATP depletion, Kinase-Glo luminescence; inhibition, % at 11.9 µM; 0.4% of 360,000 active; AID 624268;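 active = inhibition above a per-plate cutoff of the control wells' mean inhibition plus 3 SD, cut at about 5.5% in these data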;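 also: 0% = DMSO wells median and 100% = median of wells with control inhibitor compound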
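Material – parasite MetRS enzyme · Medium – HEPES-MgCl2-KCl buffer plus DTT, spermine, BSA, pyrophosphatase · Reagent – ATP, methionine and E. coli bulk tRNA substrates · Times – 15 min enzyme-compound preincubation, 2 h reaction, 10 min detection, 25 °C · Measured by – luminescence of leftover ATP · Evaluation – percent inhibition relative to median high and low control wells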
hiPSC survival: enhancers of human iPSC single-cell survival; hiPSC single-cell survival, ATPlite luminescence; 100% = ROCK inhibitor wells, 0% = DMSO; survival enhancement, % at 20 µM; 0.044% of 360,000 active; in the data active = survival enhancement above about 18%;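 also: cells exposed to compounds for 16 hours before the ATP read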
ABCB6 blocker 1: blocks the human ABCB6 transporter; 700 tested, under 10 active; ratio response (% of DMSO), % at 10 µM; AID 602430; K562-ABCB6 porphyrin accumulation, flow cytometry, 1 h; hits give low values; shares compounds with ABCB6 inh 2;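 active = repeat-averaged ratio response below 75% of DMSO, the collection mean minus 3 SD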;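 also: median porphyrin fluorescence at 575 nm with 488 nm excitation from mitochondria; lower ratio means less porphyrin signal so ABCB6 inhibition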
Numbers without * were called inactive; · = no result shown.

SMILES	Exocytosis inh	MC4R barr agon	MC4R antagonist	ABCB6 inh 2	TbMetRS inhib	hiPSC survival	ABCB6 blocker 1
CCNc1nc(NCC)n2c(SCC(=O)N(CC)C3CCCCC3)nnc2n1	-2	5	-7	95	-2	-1	·
COc1ccccc1OCc1ccc(C(=O)N2N=C(C(F)F)CC2(O)C(F)F)o1 (centres undefined)	-2	4	-3	108	-1	-2	99
CCOc1ccccc1CNC(=O)Cn1ccc2cc(S(=O)(=O)N3CCCCCC3)ccc21	2	-2	3	93	0	1	·
CC(=O)Nc1ccc(-c2csc(N/N=C\c3ccncc3)n2)cc1	7	-3	-6	102	1	1	·
O=C(NCCc1ccccn1)C(F)(F)C(F)(F)C(F)(F)C(F)(F)C(F)(F)C(F)F	2	0	3	100	-1	-3	·
Cc1cccc(C)c1OCCOC(=O)c1cccc(S(=O)(=O)N2CCOCC2)c1	-2	1	0	71*	0	5	100
Cc1cccc(NC(=O)C2(c3ccccc3)CCOCC2)c1	1	-1	-1	99	-1	3	·
COc1cc(OC)cc(C(=O)N(Cc2ccco2)c2c(N)n(Cc3ccccc3)c(=O)[nH]c2=O)c1	-4	-1	8	100	0	-1	·
Cc1csc(NC(=O)CSC2=NCCS2)n1	-6	-1	-1	99	0	0	·
O=C(c1ccco1)N1CCC(c2nc3c(nnn3Cc3c(Cl)cccc3Cl)c(=O)[nH]2)CC1	5	-1	4	97	0	0	103
CCc1ccccc1NC(=O)c1cc(=O)c2ccccc2o1	2	5	3	67*	-1	-1	101
CC(C)(C)c1ccc(CC(=O)N2CCC2(C)C(=O)NS(=O)(=O)c2ccccc2C(F)(F)F)cc1 (centres undefined)	0	-2	7	86	0	0	100
CCOCCCNC(=O)CCc1nnc2ccc(N3CCCCC3)nn12	0	1	20	98	-1	0	100
CCC(C)Nc1nc(-c2ccccn2)nc2ccccc12 (centres undefined)	3	1	-4	97	-2	0	·
CCn1cc([N+](=O)[O-])c(C(=O)Nc2ccn(Cc3ccccc3F)n2)n1	2	-1	-1	71*	0	0	103
O=S(=O)(c1cc(F)ccc1F)N1CCN(C2CCCCC2)CC1	25	-2	0	100	0	0	·
COc1cccc(CNS(=O)(=O)c2cn(C)cn2)c1	5	2	-8	8.0*	-2	0	104
CCN1CCN(C(=O)c2ccc3c(=O)n(Cc4ccccc4OC)c(=S)[nH]c3c2)CC1	-4	-2	2	69*	0	-2	102
Cc1ccc(S(=O)(=O)NC(=O)C2(C)CCN2C(=O)Cc2ccc(-c3ccccc3)cc2)cc1 (centres undefined)	-7	-1	9	97	0	-1	102
COc1ccc(Cl)cc1NS(=O)(=O)N1CCOCC1	-2	-1	7	93	-1	0	·
c1ccc(COc2cccc(-c3cc4nc(NCc5ccc6c(c5)OCO6)ccn4n3)c2)cc1	5	-1	-9	68*	0	1	97
Cc1cccc(S(=O)(=O)NC(=O)C2(C)CCN2C(=O)Cc2ccccc2)c1 (centres undefined)	0	2	6	99	0	2	102
Cc1ccc(S(=O)(=O)/N=C(\CN2CCCCC2)N2CCOCC2)cc1	-1	0	6	93	0	1	·
Cc1cccc(NC(=O)CSc2n[nH]c(-c3cccnc3)n2)c1	3	-1	9	98	0	0	·
CC(C)c1ccc(OCC(=O)Nc2ccc(OC(F)(F)F)cc2)cc1	-1	-1	1	63*	-1	1	99
SMILES	Exocytosis inh	MC4R barr agon	MC4R antagonist	ABCB6 inh 2	TbMetRS inhib	hiPSC survival	ABCB6 blocker 1
O=C1c2cc([N+](=O)[O-])ccc2-c2cc(Cl)c(NC(=O)C(F)(F)F)cc21	1	-1	-3	102	0	0	·
CCOC(=O)c1c(NC(=O)c2ccc(N3C(=O)[C@@H]4[C@H](C3=O)[C@H]3C=C[C@@H]4C3)cc2)sc2c1CC(C)CC2 (some centres undefined)	2	-1	-2	68*	-1	-1	96
NS(=O)(=O)c1ccc(CCNC(=O)CCCNC(=O)c2ccc(Cl)cc2)cc1	-4	-3	3	67*	0	0	98
O=C(NCc1cccs1)c1nc2c(nnn2Cc2ccccc2Cl)c(=O)[nH]1	0	0	4	70*	0	-1	97
COc1ccccc1NC(=O)Cn1nnc(C(=O)NCc2ccc3c(c2)OCO3)c1N	-6	-2	-3	106	0	0	·
CN1C2CCC1CC(NC(=O)c1cc(Cl)cc3[nH]cnc13)C2 (centres undefined)	0	0	12	100	0	1	·
COC(=O)CN1C(c2ccccc2)=Nc2ccc(Cl)cc2C1c1ccccc1 (centres undefined)	0	0	3	95	-1	2	·
COc1cc2c(cc1OC)CN(c1ccc(F)cc1[N+](=O)[O-])CC2	-8	0	-4	90	-1	0	·
O=C(O)c1ccccc1Nc1cc(Cl)c2nonc2c1[N+](=O)[O-]	-2	-1	9	100	0	0	·
COC(=O)[C@H](CCSC)NC(=O)Nc1ccc(C)c(C)c1	-2	-2	-2	69*	0	1	101
CS(=O)(=O)N1CCC(C(=O)N2CCN(c3ccc(F)cc3)CC2)CC1	5	-2	10	102	0	2	·
Cc1cc(O)c(C(C)C)cc1NC(=O)Cn1nc(C)c2ccccc2c1=O	-4	-2	5	74*	-1	1	101
COc1ccc(C(C(=O)NC2CCCCC2)N(C(=O)c2ccco2)c2ccccc2OC)cc1 (centres undefined)	23	0	2	101	-1	0	·
CCCCN(C(=O)c1cc(-c2ccncc2)nc2ccccc12)c1c(N)n(CC(C)C)c(=O)[nH]c1=O	-4	1	10	51*	0	0	100
CCN1CCN(S(=O)(=O)c2ccc(Cl)c(C(=O)NC3CCC(C)CC3)c2)CC1 (centres undefined)	-1	1	5	99	0	0	·
OC(c1ccc(F)cc1)c1nc(/C=C/c2ccccc2)cs1 (centres undefined)	-4	3	-6	61*	0	-3	98
